Screening data from PubChem.
This is a sample that favours compounds with a hit; in the whole collection about 1.9% have one here.
GPR7 antagonist: human neuropeptides B/W receptor 1 antagonism | P48145 | AID 1861 | inhibition, % at 4.4 µM | 1.1% of 290,000 active | GPR7-expressing cells, fluorescence antagonist assay; in the data active = inhibition above about 16%, passing the limit was not always enough;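 also: cells stimulated with the agonist NPW; 0% = agonist with vehicle and 100% = vehicle without agonist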
Target sequence (P48145 whole entry, looked up): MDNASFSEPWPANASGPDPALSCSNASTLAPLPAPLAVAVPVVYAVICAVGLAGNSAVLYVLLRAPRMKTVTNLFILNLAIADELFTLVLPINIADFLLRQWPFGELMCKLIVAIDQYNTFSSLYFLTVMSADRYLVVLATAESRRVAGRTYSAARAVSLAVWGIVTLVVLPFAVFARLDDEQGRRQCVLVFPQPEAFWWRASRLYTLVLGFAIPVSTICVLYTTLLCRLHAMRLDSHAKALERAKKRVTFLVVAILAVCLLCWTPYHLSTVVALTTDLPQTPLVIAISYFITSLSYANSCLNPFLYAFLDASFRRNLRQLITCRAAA
HCV core dimer: blocks dimerization of HCV core protein | 0.33% of 300,000 active | TR-FRET GST/Flag-core106 dimerization, 1536-well | AID 1899 | inhibition, % at 5 µM;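 active = inhibition above the mean of all tested compounds plus 3 SD, set per screening campaign, cut at about 45% in these data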
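System: GST-tagged and Flag-tagged HCV core protein residues 1-106 / Input: core106 proteins, GST 13.5 nM and Flag 17 nM / Buffer or medium: KF-containing HEPES buffer, pH 7.45, DTT, CHAPS, BSA / Probe or stimulus: Eu-anti-GST and XL665-anti-Flag labelled anti-tag antibodies / Schedule: 4 h, 22.5 °C incubation / Technique: TR-FRET 671 and 617 nm emission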
p-CIP stab down: compounds decreasing mouse p/CIP protein stability; Q05BA5; decrease of EGFP signal, % at 10 µM; 0.01% of 290,000 active; AID 1984; F442A p/CIP-EGFP cells, EGFP fluorescence, 16 h;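 active = EGFP signal decrease of at least 30% at 10 µM or well 3 SD below plate mean, unless failing retest; inactive = the rest, including hits failing retest or dose response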
NS3 helicase inh: HCV NS3 helicase inhibition; NS3 helicase DNA unwinding, Cy5 molecular beacon fluorescence; inhibition, % at 10.9 µM; 0.56% of 290,000 active; AID 1800;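 active = inhibition above the mean of all tested compounds plus 3 SD, set per campaign, cut at about 35% in these data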;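 also: 0% = DMSO wells and 100% = thioflavine S control wells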
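Compound dosing – single dose, 10.9 µM nominal final, DMSO 0.8% final · System – NS3 helicase fragment of HCV · Buffer or medium – MOPS pH 6.5, MgCl2, DTT, Tween20, BSA · Signal – Cy5 beacon fluorescence read at start and 1 h · Also added – annealed dual-labelled DNA beacon duplex, ATP-started · Schedule – 1 h at 25 °C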
DNA FID counter-1: counter-screen for HCV NS3 helicase inhibitors: DNA intercalator displacement | inhibition, % at 7.9 µM | DNA fluorescent intercalator displacement, fluorescence | 0.17% of 290,000 active;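 also: 0% = vehicle and 100% = reference compound; higher means more ethidium bromide displaced from hairpin DNA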
NS3 hel confirm: HCV NS3 helicase inhibition, confirmation assay | shares compounds with NS3 helicase inh | NS3 helicase DNA unwinding, Cy5 molecular beacon fluorescence | inhibition, % at 10.9 µM | 31% of 1,600 active | AID 1943;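 active = inhibition above the mean of all tested compounds plus 3 SD, cutoff set per campaign, cut at about 36% in these data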
DNA FID counter-2: counter-screen for HCV NS3 helicase inhibitors: DNA intercalator displacement; 4% of 1,600 active; inhibition, % at 7.9 µM; shares compounds with NS3 helicase inh; AID 1945; DNA fluorescent intercalator displacement, fluorescence;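 also: 0% = vehicle and 100% = reference compound; higher means more displacement of ethidium bromide from the DNA hairpin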
DNA FID DR: displaces fluorescent intercalator from DNA, HCV helicase counter-screen. shares compounds with NS3 helicase inh. fluorescent intercalator displacement from DNA, fluorescence. IC50, µM. 120 tested, under 10 active; call rule not given here
Numbers without * were called inactive; i = inactive; nt = not tested or not shown. Rule as the data show it, unless noted: active = inhibition above about 37%; inactive = the rest.

SMILES	GPR7 antagonist	HCV core dimer	p-CIP stab down	NS3 helicase inh	DNA FID counter-1	NS3 hel confirm	DNA FID counter-2	others
O=C1CC(Nc2ccc(N3CCOCC3)cc2)C(=O)N1C1CCCCC1 (configuration not stated)	-9.0	-13.0	7.7	38.2*	-26.2	-15.5	-3.7
COc1ccc(S(=O)(=O)N2CCCC(C(=O)NCC3CCCO3)C2)cc1OC (configuration not stated)	-11.6	0.9	-7.6	10.0	-9.2	nt	nt
COc1cc(C(=O)N/C(=C/c2ccc(F)cc2)C(=O)NC(C(=O)O)c2ccccc2)cc(OC)c1OC (configuration not stated)	-2.6	-8.1	-8.2	36.6*	-24.1	-12.8	-10.3
CCOC(=O)c1nc(C)nc(Sc2n[nH]c(-c3ccccc3)n2)c1C	-13.4	3.2	-14.0	-6.5	-24.0	nt	nt
O=c1ccc(N=Nc2ccccc2)ccc1O	6.3	-14.2	-0.3	50.9*	-11.1	47.7*	-2.2	DNA FID DR=>79.4
CCc1ccc(NC(=O)C2CCCN(S(=O)(=O)c3ccc4c(c3)CC(C)N4C(C)=O)C2)cc1 (configuration not stated)	-5.6	18.1	-14.0	-20.2	-49.7	nt	nt
O=C(Nc1ncc(S(=O)(=O)c2ccc([N+](=O)[O-])cc2)s1)c1ccc2ccccc2c1	-2.9	33.7	-0.8	-0.3	-0.2	nt	nt
CC(=O)NCCc1nc2cc(NS(=O)(=O)c3ccc(Cl)cc3)ccc2n1C	-8.5	-13.1	-6.7	36.7*	-20.4	-2.5	-0.2
O=c1ccc2[n+]([O-])c3ccc(O)cc3oc-2c1	-6.2	nt	-8.2	36.8*	i	-0.5	-40.5
CCCSc1nc(C)c(-c2csc(C(C#N)=C3CCCC3)n2)cc1C#N	-7.7	61.5*	0.8	51.5*	-7.3	30.3	30.9
CC1(C)Oc2ccc3ccc(=O)oc3c2/C(=C/NNC(N)=S)C1=O	6.0	-23.3	-2.2	50.6*	-13.5	-16.7	-8.4
CCCC(=O)Nc1ccc(-c2csc(N/N=C\c3ccncc3)n2)cc1	5.1	7.2	5.2	38.0*	-7.7	12.2	-2.6
Cc1ccc(SC(CC(=O)c2ccc(F)cc2)C(=O)O)cc1 (configuration not stated)	-13.3	-10.4	-21.4	43.0*	-14.2	-23.4	0.9
CN1C(=O)C(Cl)(Cl)C(=O)c2ccccc21	-7.8	nt	6.5	53.4*	-0.2	-15.2	2.8
O=C(Cc1cc(=O)[nH][nH]1)N/N=C/C=C/c1ccccc1	2.9	20.7	-0.5	40.0*	-24.7	11.8	-21.6
Cn1c(=O)c2c(ncn2CCOc2cccc(Br)c2)n(C)c1=O	-9.0	7.6	-7.6	6.3	-16.4	nt	nt
O=C(c1ccccc1)c1ccc(OCCCCN2CCCCC2)cc1	5.6	-10.3	-4.8	-1.0	9.1	nt	nt
O=C(c1ccco1)N1CCN(Cc2cccc3ccccc23)CC1	-12.2	6.5	-3.7	-11.8	-21.8	nt	nt
Cc1cc(C)cc(NC(=O)C2CCN(C(=O)c3cccs3)CC2)c1	-1.9	-9.6	-5.8	22.2	-21.2	nt	nt
COCCCNCCOCCOc1ccc(Cl)cc1C(C)(C)C	35.2*	-8.6	3.2	-43.5	34.6	nt	nt
CCOc1ccc(-n2nc3ccc(N)cc3n2)cc1	-22.0	nt	-12.5	44.1*	-12.8	-14.6	-0.7
Cc1cc(N=Cc2c(O)ccc3cc(Br)ccc23)no1	-4.5	39.6	-10.5	36.8*	-0.3	-10.2	39.4*
N#Cc1nc(COc2ccc(Cl)cc2Cl)oc1N1CCN(c2ccccc2)CC1	22.3	4.8	-8.6	-6.8	-9.5	nt	nt
CC1Sc2ccc(S(=O)(=O)CCC(=O)NC3CCCC(C)C3C)cc2NC1=O (configuration not stated)	0.6	-11.6	-26.5	53.9*	-46.1	-13.1	-31.3
CCn1c(CC(=O)Nc2ccc(F)cc2)nnc1SCC(=O)N1CCOCC1	-10.4	-3.5	-10.2	1.9	-9.6	nt	nt
SMILES	GPR7 antagonist	HCV core dimer	p-CIP stab down	NS3 helicase inh	DNA FID counter-1	NS3 hel confirm	DNA FID counter-2	others
Cc1cc(C)c2sc(NC(=O)c3ccc(N4C(=O)CCC4=O)cc3)nc2c1	1.2	15.7	1.1	7.1	-7.1	nt	nt
O=C(COC(=O)c1cc(-c2ccco2)nc2ccccc12)NCc1ccccc1	4.8	27.1	2.6	16.1	-24.8	nt	nt
O=C(O)CCCN1C(=O)/C(=C\c2ccco2)SC1=S	-2.2	nt	-13.4	39.2*	-10.2	28.6	5.1
C=CCC1(CC=C)CCCN1C(=O)c1cc(COc2cccc(OC)c2)on1	-9.3	3.7	-34.7	-18.6	-38.1	nt	nt
Cc1ccc(C)c(/C=C/C(=O)c2ccccc(=O)c2O)c1	-5.1	4.9	-1.2	38.5*	-23.9	77.1*	16.3	DNA FID DR=>79.4
O=C(CN1C(=O)NC2(CCOc3ccccc32)C1=O)c1ccc[nH]1 (configuration not stated)	nt	4.3	nt	nt	nt	nt	nt
O=C1/C(=C2\C(=O)N(Cc3ccc(F)cc3)c3ccccc32)SC(=S)N1CCS(=O)(=O)O	-0.5	4.8	-17.0	-24.3	39.0*	nt	nt
COc1ccc(C(OCC(O)CN(C)C2CCCCC2)c2ccc(OC)cc2)cc1 (configuration not stated)	20.3*	-14.3	6.0	-55.2	25.5	nt	nt
Cc1ccc(S(=O)(=O)Nc2ccc(Br)cc2/C=N/n2cnnc2)cc1	-19.3	1.6	-10.2	36.1*	-2.5	37.9*	-7.8
Cc1c(OC(C)C(=O)NCC2CCC(C(=O)O)CC2)ccc2c(-c3ccccc3)cc(=O)oc12 (configuration not stated)	-5.1	-1.7	-7.6	-5.1	-41.3	nt	nt
COc1ccc(Cl)cc1NC(=O)C1CCN(S(C)(=O)=O)CC1	5.5	0.7	-10.8	-12.6	-6.6	nt	nt
Cc1ccc(-n2cccc2/C=C2\C(=N)N3N=C(c4ccco4)SC3=NC2=O)cc1	9.6	20.6	-7.3	42.5*	-26.1	85.0*	-23.4	DNA FID DR=>79.4
COc1ccc(-n2ncc3c2CC(C)(C)CC3NC(=O)CCn2cncn2)cc1 (configuration not stated)	-6.8	nt	-14.1	-1.7	-37.0	nt	nt
COc1ccccc1CN1C(=O)c2ccccc2C1C(=O)NC1CCC(C)CC1 (configuration not stated)	13.2	3.5	-3.0	13.9	-27.0	nt	nt
CCOc1cccc(NC(=O)/C(C#N)=C\c2cn(CC(=O)O)c3ccccc23)c1	0.1	8.7	-17.8	39.9*	-19.1	48.9*	-6.7
CCOC(=O)C1(C)C=C(Nc2ccc(O)cc2)C(=O)N1c1ccc(O)cc1 (configuration not stated)	-5.7	-15.3	5.2	37.8*	-28.3	-10.2	14.0
Cc1cc(C)c2nc(-c3ccccn3)cc(C(=O)Nc3ccc(S(=O)(=O)Nc4cc(C)on4)cc3)c2c1	-7.3	36.6	-3.3	23.3	-14.1	nt	nt
COCCNC(=S)N1CCC(C(=O)c2ccc(C)cc2)CC1	3.3	-11.9	-9.9	10.6	-14.9	nt	nt
CCOc1cc(C(=O)Nc2ccc(N3CCN(S(C)(=O)=O)CC3)cc2)cc(OCC)c1OCC	-15.0	14.3	-7.5	39.1*	-12.3	-2.4	-28.6
O=C(CN1C(=O)C2CC=CCC2C1=O)NCC1COc2ccccc2O1 (configuration not stated)	20.7	-4.6	-15.4	85.2*	-5.6	-18.6	6.4
